Data set [1] concerns MCF10dcis.com (DCIS) cells. The data set can be described thus: Copper accumulation in breast cancer cells measured by ICP-OES. The note with it: for difference in ability to accumulate cellular copper versus inactive analogs: 10 μM CuCl2 mixtures, 1 h (8-OHQ vs 2, 3) or 8 hrs (CQ vs 5, 6); for increase of intracellular copper level: compound-copper mixture. The data set is classed as cell-based, human.

The test system of data set [2] is breast cancer DCIS cells. The data set can be described thus: Cell proliferation assay. The note with it: for toxicity of compound alone: DCIS cells, compound without copper, 24 h, MTT. The data set is classed as cell-based, human. An outline of the steps:
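DCIS human breast cancer cells were kept in DMEM/F12 with 5% horse serum, bicarbonate, 10 mM HEPES and antibiotics at 37 °C, 5% CO2. They were grown to 70–80% confluency, then given test compound alone or premixed with CuCl2 at various concentrations for 24 h at 37 °C. Medium was removed before the MTT read-out. Viability is expressed as percent of DMSO-treated cells (mean±SD, n=4).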

A short description of data set [3]: Cu-ligand binding by UV-vis titration. The note with it: UV-vis titration with CuCl2 in methanol; 0.1 mM compound. The data set is classed as physicochemical.
Data set [4] is described as follows: Parallel artificial membrane permeability assay. The data set is classed as in vitro ADME. As to conditions: PAMPA. The gist of the method: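 Test compound was supplied as a 10 mM DMSO stock and diluted 200-fold in pH 7.4 buffer. It was placed in the donor wells under an artificial lipid membrane filter plate holding pH 7.4 acceptor sink buffer. Plates were incubated 0.5 h at room temperature, with each well magnetically stirred. Donor and acceptor concentrations were measured by UV plate spectrometry in an automated workflow.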
(In PAMPA a lipid-coated filter parts donor from acceptor wells.)

Data set [5] can be described thus: Caco-2 permeability assay. The data set is classed as in vitro ADME. The note with it: human; for efflux ratio at 2 h, 50 μmol/L: Caco-2, pH 7.4; for Papp at 2 h, 50 μmol/L: 2 hrs at 37°C. The gist of the method: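 Caco-2 cells were grown in MEM with 20% FBS at 37 °C and 5% CO2. They were seeded on transwell inserts at 0.165×10^5 cells/insert and cultured 21 days in 10% FBS MEM, with monolayer integrity checked by TEER. Monolayers were washed in HBSS/HEPES (10 mM, pH 7.4). Test compound (50 μmol/L) was added apically or basolaterally and incubated 2 h at 37 °C. The receiver side was quantified by UPLC/MS. Papp = dQ/dt×1/AC0, and efflux ratio = B→A/A→B.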
On the technique in general: Passage across Caco-2 layers is used to estimate intestinal permeability.

The mark [6] stands for this setting: Caco-2, pH 7.4, CaCo2 Papp A/B, apical to basolateral.
The mark [7] stands for this setting: Caco-2, pH 7.4, Caco2 Papp B/A, basolateral to apical.

`Oc1cccc2cccnc12` [Compound 1, 8-hydroxyquinoline, reference compound]: the “difference in ability to accumulate cellular copper versus inactive analogs” value in data set [1] is recorded as “at least 100 fold”. Further, in data set [1], the “increase of intracellular copper level” value stood at 135 fold. Besides, the “toxicity of compound alone” value in data set [2] was “some toxicity”; in data set [2] (listed as 8-OHQ), “much less or no toxicity”. In addition, the “formation of copper complex” value in data set [3] is “bind to copper and form complexes”. The same molecule registered a Papp at 0.5 hr, 50 µM in data set [4] of 21.3 ± 1.6 ×10⁻⁶ cm/s. Also, the efflux ratio at 2 h, 50 μmol/L in data set [5] is 0.8. The Papp at 2 h, 50 μmol/L in data set [5] (setting [6]) came to 38 ± 14.8 ×10⁻⁶ cm/s; in data set [5] (setting [7]), 29 ± 1.1 ×10⁻⁶ cm/s.
For the molecule `COc1cccc2cccnc12` [Compound 2, 8-methoxyquinoline], in data set [1], the “increase of intracellular copper level” value was “did not change the accumulation of intracellular copper”. Besides, the “formation of copper complex” value in data set [3] was “could not form complexes with copper”. This molecule also displayed a Papp at 0.5 hr, 50 µM in data set [4] of 68.2 ± 10.9 ×10⁻⁶ cm/s. Moreover, the efflux ratio at 2 h, 50 μmol/L in data set [5] amounted to 0.6. Further, the apparent permeability coefficient (Papp) at 2 h, 50 μmol/L in data set [5] (setting [6]) came out at 48.3 ± 2.6 ×10⁻⁶ cm/s; in data set [5] (setting [7]) it was 29.9 ± 0.7 ×10⁻⁶ cm/s.
As for `CCOc1cccc2cccnc12` [Compound 3, 8-ethoxyquinoline], in data set [1], the “increase of intracellular copper level” value is “did not change the accumulation of intracellular copper”. In addition, the “formation of copper complex” value in data set [3] is on record as “could not form complexes with copper”. The apparent permeability coefficient (Papp) at 0.5 hr, 50 µM in data set [4] is 72.6 ± 24.8 ×10⁻⁶ cm/s. The efflux ratio at 2 h, 50 μmol/L in data set [5] was found to be 0.5. For the same molecule, the Papp at 2 h, 50 μmol/L in data set [5] (setting [6]) was determined as 20.7 ± 14.6 ×10⁻⁶ cm/s; in data set [5] (setting [7]) it was 9.4 ± 2.5 ×10⁻⁶ cm/s.
Consider `Oc1c(I)cc(Cl)c2cccnc12` [Compound 4, 5-chloro-7-iodo-8-hydroxyquinoline, reference compound], for which the “difference in ability to accumulate cellular copper versus inactive analogs” value in data set [1] is 40–50 fold. The entries for the “toxicity of compound alone” value in data set [2] and in data set [2] (listed as CQ) were “some toxicity” and “much less or no toxicity”, respectively. For the same molecule, in data set [3], the “formation of copper complex” value is “bind to copper and form complexes”. Also, the apparent permeability (Papp) at 0.5 hr, 50 µM in data set [4] was determined as 33.4 ± 3.1 ×10⁻⁶ cm/s. The efflux ratio at 2 h, 50 μmol/L in data set [5] amounted to 0.7. The Papp at 2 h, 50 μmol/L in data set [5] (setting [6]) is 47.3 ± 6.1 ×10⁻⁶ cm/s; in data set [5] (setting [7]), 31.5 ± 2.2 ×10⁻⁶ cm/s.
In the case of `COc1c(I)cc(Cl)c2cccnc12` [Compound 5, 5-chloro-7-iodo-8-methoxyquinoline], the “increase of intracellular copper level” value in data set [1] was “did not change the accumulation of intracellular copper”. In data set [3], the “formation of copper complex” value is on record as “could not form complexes with copper”. Further, the Papp at 0.5 hr, 50 µM in data set [4] stood at 77.9 ± 5.4 ×10⁻⁶ cm/s. Moreover, in data set [5], the efflux ratio at 2 h, 50 μmol/L amounted to 0.6. The values for the apparent permeability (Papp) at 2 h, 50 μmol/L in data set [5] (setting [6]) and in data set [5] (setting [7]) were 21.5 ± 3.1 ×10⁻⁶ cm/s and 12.5 ± 1.6 ×10⁻⁶ cm/s, respectively.
As for `COc1ccc(Cl)c2cccnc12` [Compound 6, 5-chloro-8-methoxyquinoline], the “increase of intracellular copper level” value in data set [1] was “did not change the accumulation of intracellular copper”. Besides, the “formation of copper complex” value in data set [3] is given as “could not form complexes with copper”. In addition, the apparent permeability (Papp) at 0.5 hr, 50 µM in data set [4] came to 30.8 ± 4.9 ×10⁻⁶ cm/s. In addition, the efflux ratio at 2 h, 50 μmol/L in data set [5] stood at 0.7. The Papp at 2 h, 50 μmol/L amounted to 60.4 ± 2.4 ×10⁻⁶ cm/s in data set [5] (setting [6]) and 41.3 ± 2.7 ×10⁻⁶ cm/s in data set [5] (setting [7]).
In the case of `[Cu+2].[O-]c1cccc2cccnc12.[O-]c1cccc2cccnc12` [Cu [8-OHQ]2], the “anti-proliferative effect of synthesized copper complex” value in data set [2] (unpublished work of the authors) was “comparable to their copper mixtures”.

Usually Papp stands for the rate of passage across a membrane or cell layer, normalised by area and donor concentration. Read a low Papp as poor permeation. The term efflux ratio denotes the permeability from basolateral to apical divided by that in the opposite direction, in the common usage.

For the origin of these results see publication PMC2814311 (Journal of biological inorganic chemistry : JBIC : a …, 2009).
